Measurements from ChEMBL document CHEMBL3763128, “Synthesis and antibacterial evaluation of novel 4″-glycyl linked quinolyl-azithromycins with potent activity against macrolide-resistant pathogens” (2016).
In brackets after ≈: the same amount, converted by molar mass.

What was measured:
Type in all cases: functional
Streptococcus pyogenes [1] = experiment: Antibacterial activity against constitutive macrolide-lincosamide-streptogramin B resistant Streptococcus pyogenes by agar microdilution method
How it was run: (§1)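 Agar microdilution per NCCLS guidelines; MIC reported in μg/mL; differences treated as significant only when more than a factor of 2 (one dilution) apart.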

Streptococcus pyogenes [2] = experiment: Antibacterial activity against efflux mediated macrolide resistant Streptococcus pyogenes by agar microdilution method; how it was run: as §1
Streptococcus pneumoniae [3] = experiment: Antibacterial activity against constitutive macrolide-lincosamide-streptogramin B resistant Streptococcus pneumoniae by agar microdilution method; how it was run: as §1
Staphylococcus aureus [4] = experiment: Antibacterial activity against inducibly macrolide-lincosamide-streptogramin B resistant Staphylococcus aureus by agar microdilution method; how it was run: as §1
Haemophilus influenzae = experiment: Antibacterial activity against Haemophilus influenzae by agar microdilution method
How it was run: (§2)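 MIC by agar microdilution following NCCLS guidelines. Values in μg/mL. Only differences of more than one twofold dilution were treated as significant. Ery-S denotes erythromycin-susceptible strains.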

Staphylococcus aureus [5] = experiment: Antibacterial activity against constitutive macrolide-lincosamide-streptogramin B resistant Staphylococcus aureus by agar microdilution method; how it was run: as §1
Staphylococcus aureus [6] = experiment: Antibacterial activity against efflux mediated macrolide resistant Staphylococcus aureus by agar microdilution method; how it was run: as §1
Streptococcus pneumoniae [7] = experiment: Antibacterial activity against efflux mediated macrolide resistant Streptococcus pneumoniae by agar microdilution method; how it was run: as §1
Staphylococcus aureus [8] = experiment: Antibacterial activity against erythromycin-susceptible Staphylococcus aureus by agar microdilution method; how it was run: as §2
Streptococcus pneumoniae [9] = experiment: Antibacterial activity against erythromycin-susceptible Streptococcus pneumoniae by agar microdilution method; how it was run: as §2
Streptococcus pyogenes [10] = experiment: Antibacterial activity against erythromycin-susceptible Streptococcus pyogenes by agar microdilution method; how it was run: as §2
Moraxella catarrhalis = experiment: Antibacterial activity against Moraxella catarrhalis by agar microdilution method; how it was run: as §2
Streptococcus pyogenes [11] = experiment: Antibacterial activity against inducibly macrolide-lincosamide-streptogramin B resistant Streptococcus pyogenes by agar microdilution method; how it was run: as §1

| SMILES | MIC (Streptococcus pyogenes [1]) [µg/mL] | MIC (Streptococcus pyogenes [2]) [µg/mL] | MIC (Streptococcus pneumoniae [3]) [µg/mL] | MIC (Staphylococcus aureus [4]) [µg/mL] | MIC (Haemophilus influenzae) [µg/mL] | MIC (Staphylococcus aureus [5]) [µg/mL] | MIC (Staphylococcus aureus [6]) [µg/mL] | MIC (Streptococcus pneumoniae [7]) [µg/mL] | MIC (Staphylococcus aureus [8]) [µg/mL] | MIC (Streptococcus pneumoniae [9]) [µg/mL] | MIC (Streptococcus pyogenes [10]) [µg/mL] | MIC (Moraxella catarrhalis) [µg/mL] | MIC (Streptococcus pyogenes [11]) [µg/mL] |
| --- | --- | --- | --- | --- | --- | --- | --- | --- | --- | --- | --- | --- | --- |
| CCC1OC(=O)[C@H](C)[C@@H](O[C@H]2C[C@@](C)(OC)[C@@H](OC(=O)CNCCCNCCOCCOCCNc3cc4c(cc3F)c(=O)c(C(=O)O)cn4C3CC3)[C@H](C)O2)C(C)[C@@H](O[C@@H]2O[C@H](C)C[C@H](N(C)C)[C@H]2O)[C@](C)(O)C[C@@H](C)CN(C)[C@H](C)[C@@H](O)[C@]1(C)O (single isomer, unassigned) | 4 (≈ 3.23 µM) | 1 (≈ 0.807 µM) | 2 (≈ 1.61 µM) | 4 (≈ 3.23 µM) | 4 (≈ 3.23 µM) | > 64 | 2 (≈ 1.61 µM) | 1 (≈ 0.807 µM) | ≤ 0.125 | ≤ 0.125 | ≤ 0.125 | 2 (≈ 1.61 µM) | 0.5 (≈ 0.403 µM) |
| CC[C@H]1OC(=O)[C@@H](C)[C@H](O[C@@H]2C[C@](C)(OC)[C@H](OC(=O)CNCCCNCCOCCOCCNc3cc4c(=O)c(C(=O)O)cn(C5CC5)c4cc3Cl)[C@@H](C)O2)[C@H](C)[C@H](O[C@H]2O[C@@H](C)C[C@@H](N(C)C)[C@@H]2O)[C@@](C)(O)C[C@H](C)CN(C)[C@@H](C)[C@H](O)[C@@]1(C)O (stereo in doubt) | 2 (≈ 1.59 µM) | 1 (≈ 0.796 µM) | 1 (≈ 0.796 µM) | 1 (≈ 0.796 µM) | 2 (≈ 1.59 µM) | > 64 | 1 (≈ 0.796 µM) | 0.5 (≈ 0.398 µM) | ≤ 0.125 | ≤ 0.125 | ≤ 0.125 | 0.5 (≈ 0.398 µM) | 0.25 (≈ 0.199 µM) |
| CCC1OC(=O)[C@H](C)[C@@H](O[C@H]2C[C@@](C)(OC)[C@@H](OC(=O)CNCCCNCCOCCNc3cc4c(cc3F)c(=O)c(C(=O)O)cn4C3CC3)[C@H](C)O2)C(C)[C@@H](O[C@@H]2O[C@H](C)C[C@H](N(C)C)[C@H]2O)[C@](C)(O)C[C@@H](C)CN(C)[C@H](C)[C@@H](O)[C@]1(C)O (single isomer, unassigned) | 4 (≈ 3.35 µM) | 2 (≈ 1.67 µM) | 2 (≈ 1.67 µM) | 2 (≈ 1.67 µM) | 2 (≈ 1.67 µM) | > 64 | 1 (≈ 0.836 µM) | 0.25 (≈ 0.209 µM) | 0.25 (≈ 0.209 µM) | ≤ 0.125 | ≤ 0.125 | 1 (≈ 0.836 µM) | 0.5 (≈ 0.418 µM) |
| CCC1OC(=O)[C@H](C)[C@@H](O[C@H]2C[C@@](C)(OC)[C@@H](OC(=O)CNC(=O)CSc3cnc4ccccc4n3)[C@H](C)O2)C(C)[C@@H](O[C@@H]2O[C@H](C)C[C@H](N(C)C)[C@H]2O)[C@](C)(O)C[C@@H](C)CN(C)[C@H](C)[C@@H](O)[C@]1(C)O (single isomer, unassigned) | 32 (≈ 31.7 µM) | 0.5 (≈ 0.496 µM) | 16 (≈ 15.9 µM) | 1 (≈ 0.992 µM) | 8 (≈ 7.93 µM) | > 64 | 8 (≈ 7.93 µM) | 0.25 (≈ 0.248 µM) | 4 (≈ 3.97 µM) | ≤ 0.125 | ≤ 0.125 | 16 (≈ 15.9 µM) | 8 (≈ 7.93 µM) |
| CCC1OC(=O)[C@H](C)[C@@H](O[C@H]2C[C@@](C)(OC)[C@@H](OC(=O)CNC(=O)CCNCCOCCNc3cc4c(=O)c(C(=O)O)cn(C5CC5)c4cc3Cl)[C@H](C)O2)C(C)[C@@H](O[C@@H]2O[C@H](C)C[C@H](N(C)C)[C@H]2O)[C@](C)(O)C[C@@H](C)CN(C)[C@H](C)[C@@H](O)[C@]1(C)O (single isomer, unassigned) | 2 (≈ 1.63 µM) | 1 (≈ 0.816 µM) | 1 (≈ 0.816 µM) | 2 (≈ 1.63 µM) | 2 (≈ 1.63 µM) | > 64 | 1 (≈ 0.816 µM) | 0.5 (≈ 0.408 µM) | ≤ 0.125 | ≤ 0.125 | ≤ 0.125 | 0.5 (≈ 0.408 µM) | 0.5 (≈ 0.408 µM) |
| CC[C@H]1OC(=O)[C@@H](C)[C@H](O[C@H]2C[C@@](C)(OC)[C@@H](OC(=O)CN)[C@H](C)O2)[C@@H](C)[C@H](O[C@H]2O[C@@H](C)C[C@@H](N(C)C)[C@@H]2O)[C@@](C)(O)C[C@H](C)CN(C)[C@@H](C)[C@@H]2OC(=O)O[C@@]12C | > 64 | > 64 | > 64 | > 64 | > 64 | > 64 | > 64 | 32 (≈ 38.5 µM) | 32 (≈ 38.5 µM) | ≤ 0.125 | ≤ 0.125 | > 64 | 32 (≈ 38.5 µM) |
